This passage reports inhibition, IC50 and EC50 results from ChEMBL document CHEMBL2417487, “Asteriscane-type sesquiterpenoids from the soft coral Sinularia capillosa” (J Nat Prod, 2013).

What is called inhibition is the relative decrease from the control value, in per cent. One may read the IC50 as the concentration that gives 50% inhibition. By EC50 is commonly meant the concentration that produces a half-maximal response. Read a low EC50 as a more potent agent.

Assay [1] in a line: Antiinflammatory activity in BALB/c mouse splenocytes assessed as inhibition of LPS-induced TNFalpha production at 10 uM after 24 hrs. The conditions noted are these: Splenocyte. The class given is functional. In short, it runs like this: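 BALB/c mouse splenocyte suspensions were cultured in RPMI 1640 with 10% FBS. Compounds were dissolved in DMSO and given at 10 μM for 24 h, followed by LPS stimulation at 1 μg/mL. NK-007 at 100 nM served as positive control. TNF-α in culture supernatants was measured with cytometric bead array kits and reported as inhibitory rate.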

Another assay concerns BGC-823. Nature of the assay: Cytotoxicity against human BGC823 cells by MTT assay. The class given is functional, cell-based. Background: Tetrazolium assays rely on reduction of a dye to a coloured formazan, in cell work by metabolically active cells.
In a further assay the test system is A549. Nature of the assay: Cytotoxicity against human A549 cells by MTT assay. It is filed as functional, cell-based.
In a further assay the test system is HepG2. Nature of the assay: Cytotoxicity against human HepG2 cells by MTT assay. The class given is functional, cell-based.
Another assay deals with HCT-8. Nature of the assay: Cytotoxicity against human HCT8 cells by MTT assay. It is filed as functional, cell-based.
The subject of another assay is SK-OV-3. Nature of the assay: Cytotoxicity against human SKOV3 cells by MTT assay. The class given is functional, cell-based.
The test system of a further assay is Amphibalanus amphitrite. Nature of the assay: Antifouling activity against barnacle Balanus amphitrite Darwin. It is filed as functional, organism-based. In short, it runs like this:
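Barnacle nauplii were reared to cyprids at 26−28 °C and fed Chaetoceros gracilis, reaching the cyprid stage within four days. Fresh cyprids were used for testing, and the value is reported as IC50.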

≈ marks a conversion by molar mass, not a printed value.

Take `C/C1=C/C2=C(CC(C)(C)[C@@H]2O)[C@H](C)CC[C@@H]1O`: the inhibition at 10 µM in assay [1] was determined as 16%. The half-maximal inhibitory concentration (IC50) in the assay with BGC-823, in the assay with A549, with HepG2, in the assay with HCT-8 and in the assay on SK-OV-3 was more than 10 µg/mL in each case.
`C/C1=C/C2=C(CC(C)(C)[C@H]2O)[C@H](C)CC[C@@H]1O`: the IC50 with BGC-823, with A549, in the assay on HepG2, in the assay with HCT-8 and with SK-OV-3 was more than 10 µg/mL in each case.
Regarding `CC(=O)C[C@@H]1CC(C)(C)C=C1[C@]1(C)CCC(=O)O1`, the IC50 in the assay on BGC-823, with A549, in the assay with HepG2, in the assay with HCT-8 and in the assay on SK-OV-3 was more than 10 µg/mL each time.
In the case of `C/C1=C/C2=C(CC(C)(C)C2=O)[C@H](C)CC[C@@H]1O`, the concentration for half-maximal inhibition (IC50) in the assay on BGC-823, in the assay with A549, in the assay with HepG2, in the assay with HCT-8 and with SK-OV-3 was more than 10 µg/mL in each case.
As for `C/C1=C/C2=C(CC(C)(C)C2=O)[C@H](C)CCC1=O`, the IC50 in the assay with BGC-823, in the assay with A549, in the assay on HepG2, with HCT-8 and with SK-OV-3 was more than 10 µg/mL in each case.
Turning to `C/C(=C/CC[C@H](C)O)CC1=CC(C)(C)CC1=O`, the IC50 in the assay with BGC-823, in the assay with A549, with HepG2, with HCT-8 and in the assay with SK-OV-3 was more than 10 µg/mL in each case.
Turning to `CC(=O)/C=C1/CC(C)(C)C[C@]12OC(=O)CC[C@H]2C`, the IC50 in the assay on BGC-823, in the assay with A549, with HepG2, with HCT-8 and in the assay on SK-OV-3 was more than 10 µg/mL throughout.
`C/C1=C/[C@]23O[C@]2(CC(C)(C)C3=O)[C@H](C)CC[C@@H]1O`: the IC50 in the assay on BGC-823, in the assay on A549, in the assay on HepG2, in the assay with HCT-8 and in the assay with SK-OV-3 was more than 10 µg/mL in each case.
For the compound `CC(=O)CC/C=C(/C)CC1=CC(C)(C)CC1=O`, the IC50 with BGC-823, in the assay with A549, with HepG2, with HCT-8 and with SK-OV-3 was more than 10 µg/mL each time.
For `CC1(C)CC2=C[C@@](C)(O)[C@@]3(O)CC[C@@](C)(O)[C@]2(C1)O3`, the IC50 with BGC-823, in the assay on A549, in the assay with HepG2, in the assay with HCT-8 and with SK-OV-3 was more than 10 µg/mL throughout.
With `CC1=C[C@@]23CC(C)(C)C[C@@]2(O)[C@H](C)CC[C@@H]1O3`, the half-maximal inhibitory concentration (IC50) in the assay with BGC-823, with A549, in the assay on HepG2, with HCT-8 and in the assay on SK-OV-3 was more than 10 µg/mL each time.
Turning to `C/C1=C/C2=CC(C)(C)C[C@@]2(OO)[C@H](C)CC[C@@H]1O`, the IC50 in the assay with BGC-823, in the assay on A549, with HepG2, with HCT-8 and in the assay on SK-OV-3 was more than 10 µg/mL each time.
As to `CC1=CC2=CC(C)(C)C[C@@]23O[C@]1(O)CC[C@H]3C`, the IC50 in the assay with BGC-823, in the assay with A549, in the assay on HepG2, in the assay on HCT-8 and with SK-OV-3 was more than 10 µg/mL each time.
Turning to `C[C@@H]1CC[C@]2(O)O[C@]13CC(C)(C)[C@H](O)C3=C[C@@]2(C)O`, the IC50 with BGC-823, in the assay on A549, in the assay with HepG2, in the assay with HCT-8 and with SK-OV-3 was more than 10 µg/mL in each case.
`CC1=C[C@]2(O)CC(C)(C)C[C@]23O[C@@]1(O)CC[C@H]3C`: the IC50 in the assay with BGC-823, in the assay on A549, in the assay with HepG2, with HCT-8 and with SK-OV-3 was more than 10 µg/mL throughout.
`C[C@@H]1CC[C@]2(O)O[C@]13CC(C)(C)CC3=C[C@@]2(C)O`: the inhibition at 10 µM in assay [1] was 21%. The IC50 with Amphibalanus amphitrite is 54 µM; in the assay with BGC-823, more than 10 µg/mL; with A549, more than 10 µg/mL; with HepG2, more than 10 µg/mL; in the assay with HCT-8, more than 10 µg/mL; in the assay on SK-OV-3, more than 10 µg/mL.
For the compound `C/C1=C/C2=CC(C)(C)C[C@]2(OO)[C@H](C)CC[C@@H]1O`, the IC50 in the assay with BGC-823, in the assay on A549, in the assay on HepG2, in the assay on HCT-8 and in the assay on SK-OV-3 was more than 10 µg/mL in each case.
Consider `CC(=O)CC/C=C(/C)C[C@@H]1CC(C)(C)CC1=O`, for which, in the assay with Amphibalanus amphitrite, the response was half-maximal at 13.9 µg/mL (≈ 58.8 µM) (EC50).
`C[C@@H]1CCC(=O)[C@](C)(O)/C=C2/CC(C)(C)C[C@@H]21`: the IC50 in the assay on Amphibalanus amphitrite is 9.7 µM; in the assay on BGC-823, more than 10 µg/mL; with A549, more than 10 µg/mL; in the assay on HepG2, more than 10 µg/mL; with HCT-8, more than 10 µg/mL; in the assay on SK-OV-3, more than 10 µg/mL.
As for `CC(=O)CC/C=C(/C)C[C@H]1CC(C)(C)CC1=O` [(-)-SINULARONE A], the inhibition at 10 µM in assay [1] worked out at 23%. Moreover, the 50% inhibitory concentration (IC50) with Amphibalanus amphitrite amounted to 74 µM.
